Results collected from several papers.
Target: PAS domain-containing serine/threonine-protein kinase (PASK, Homo sapiens, UniProt Q96RG2)

SMILES | test | setting | measurement | value
O=C(Nc1cnn(-c2csc(C(=O)NC3COC3)c2)c1)Nc1ccccc1Cl | enzyme activity, inhibitor | 5 µM | remaining activity | 96.3%
CCCOc1ccc(OC)c(F)c1C(=O)c1ccc(C(=O)N[C@@H]2CNC[C@H]2NC(=O)c2ccc3[nH]ncc3c2)cc1 | enzyme activity, inhibitor | 10 µM | remaining activity | 6%
CCCS(=O)(=O)Nc1ccc(F)c(C(=O)c2c[nH]c3ncc(-c4ccc(Cl)cc4)cc23)c1F | enzyme activity, inhibitor | 1 µM | inhibition | < 10%
CCN(CC)c1ccc(C2=NNC(=O)CC2C)cc1[N+](=O)[O-] (stereo not shown) | enzyme activity, inhibitor | 10 µM | remaining activity | 98%
CN1CC(Oc2cnc(C#N)cc2-c2ccn3nc(NC(=O)C4CC4)cc3c2)C1 | enzyme activity, inhibitor | 1 µM | inhibition | -16%
N#CCCc1ccc2c(c1)-c1[nH]c3ccc([N+](=O)[O-])cc3c1CC(=O)N2 | cell-free assay | 0.5 µM | remaining signal | 96.9%
CCN(CC)CCNC(=O)c1c(C)[nH]c(/C=C2\C(=O)Nc3ccc(F)cc32)c1C | enzyme activity, inhibitor | 10 µM | inhibition | 19%
COc1cc2ncnc(Nc3ccc(Oc4ccccc4)c(C)c3C)c2cc1OC | enzyme activity, inhibitor | 1 µM | inhibition | 6%
Cc1ccc(Nc2nccc(N(C)c3ccc4c(C)n(C)nc4c3)n2)cc1S(N)(=O)=O | enzyme activity, inhibitor | 0.3 µM | inhibition | -1%
CC(C)(C)c1nc2c(s1)c1nc(N)ncc1c1ccc(NS(=O)(=O)c3c(F)cccc3F)c(F)c12 | enzyme activity, inhibitor, radiometric | 1 µM | remaining activity | 99%
Cc1cc(NC(=O)c2cccc3cc(-c4cccc5[nH]nc(N)c45)ccc23)ccc1F | enzyme activity, inhibitor | 0.1 µM | activity vs control | 89%
Cc1sc(C(=O)NC2COC2)cc1-n1cc(NC(=O)Nc2c(F)cccc2Cl)cn1 | enzyme activity, inhibitor | 10 µM | remaining activity | 96.1%
CNC(=O)c1cc(Oc2ccc(NC(=O)Nc3ccc(Cl)c(C(F)(F)F)c3)cc2)ccn1 | enzyme activity, inhibitor | 10 µM | inhibition | -9%
